This is an account of results in ChEMBL document CHEMBL1124003, “A pyrimidine-based "flexible" bisubstrate analogue inhibitor of human thymidylate synthase” (J Med Chem, 1988).

Assay [1] addresses T1, Thymidylate synthase (Homo sapiens, UniProt P04818). Kind of assay: Inhibition of human thymidylate synthase at 600 uM concentration of 5,10-CH2-H4PteGlu. Put shortly:
(§1)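 TS purified ~1350-fold (specific activity 17.4 units/mg) from human acute myeloblastic leukemia cell pellet; tritium-release assay with [5-3H]dUMP, started by enzyme addition, 45 or 60 min incubation. Ki from varying dUMP, 5,10-CH2-H4PteGlu or 5,10-CH2-H4PteGlu5 at several fixed inhibitor levels; fixed cosubstrate 28 µM dUMP or 600 µM CH2-H4PteGlu (40 µM pentaglutamate); duplicate/triplicate, repeated.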
Target sequence in this assay (P04818 whole entry): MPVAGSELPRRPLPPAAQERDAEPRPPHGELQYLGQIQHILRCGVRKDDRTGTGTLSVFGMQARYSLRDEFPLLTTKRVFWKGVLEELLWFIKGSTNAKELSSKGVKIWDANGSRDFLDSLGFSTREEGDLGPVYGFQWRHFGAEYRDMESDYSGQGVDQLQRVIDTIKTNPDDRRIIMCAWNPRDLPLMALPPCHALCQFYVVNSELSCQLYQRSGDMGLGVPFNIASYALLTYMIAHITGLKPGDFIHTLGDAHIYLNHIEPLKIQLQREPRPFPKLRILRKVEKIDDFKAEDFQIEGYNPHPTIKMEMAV

Assay [2] addresses T1, Thymidylate synthase. As to the kind of experiment: Inhibition of human thymidylate synthase at 40 uM concentration of 5,10-CH2-H4PteGlu5. In a few lines:
as §1
Target sequence in this assay (P04818 whole entry): as above

The target in assay [3] is T1, Thymidylate synthase. As to the kind of experiment: Competitive inhibition of the human thymidylate synthase at 600 uM as Ki(slope) of 5,10-CH2-H4PteGlu. The settings on record: in the assay text read “28 uM dUMP” for “600 uM”. Put shortly:
as §1
Target sequence in this assay (P04818 whole entry): as above

Assay [4] concerns the target T1, Thymidylate synthase. As to the kind of experiment: Mixed inhibition of the human thymidylate synthase at 28 uM of 5,10-CH2-H4PteGlu5. In a few lines: as §1
Target sequence in this assay (P04818 2-313 limits assumed): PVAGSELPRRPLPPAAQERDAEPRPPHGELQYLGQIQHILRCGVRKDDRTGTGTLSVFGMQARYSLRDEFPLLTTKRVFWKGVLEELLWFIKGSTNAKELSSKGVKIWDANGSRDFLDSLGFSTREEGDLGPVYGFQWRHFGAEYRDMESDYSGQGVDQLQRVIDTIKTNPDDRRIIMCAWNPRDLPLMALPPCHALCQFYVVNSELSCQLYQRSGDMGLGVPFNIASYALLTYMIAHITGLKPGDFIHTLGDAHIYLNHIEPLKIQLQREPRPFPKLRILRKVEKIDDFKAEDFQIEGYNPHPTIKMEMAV
The target of assay [5] is T1, Thymidylate synthase. Kind of assay: Competitive inhibition of the human thymidylate synthase at 600 uM of 5,10-CH2-H4PteGlu.
Target sequence in this assay (P04818 whole entry): as the sequence (P04818 whole entry) above
Assay [6] concerns the target T1, Thymidylate synthase. As to the kind of experiment: Competitive inhibition of the human thymidylate synthase at 28 uM as Ki(slope) of 5,10-CH2-H4PteGlu. In a few lines: as §1
Target sequence in this assay (P04818 whole entry): as above

In the case of `Cc1nc(N)nc(O)c1N(CCNc1ccc(C(=O)NC(CCC(=O)O)C(=O)O)cc1)Cc1cn([C@H]2C[C@H](O)[C@@H](COP(=O)(O)O)O2)c(=O)[nH]c1=O` (stereo partly drawn), the IC50 against Thymidylate synthase [1] is 7300 nM; against Thymidylate synthase [2] it was 1180 nM.
In the case of `Nc1nc(O)c2c(n1)CCC(CNc1ccc(C(=O)NC(CCC(=O)O)C(=O)O)cc1)N2Cc1cn([C@H]2C[C@H](O)[C@@H](COP(=O)(O)O)O2)c(=O)[nH]c1=O` (stereo partly drawn), the IC50 against Thymidylate synthase [1] came out at 390 nM; at Thymidylate synthase [2], 200 nM. Also, the Ki came to 85 nM at Thymidylate synthase [3] and 27 nM at Thymidylate synthase [5]. On Thymidylate synthase [4], this compound gave a Kii of 0.11 µM. Also, the Kis at Thymidylate synthase [4] amounted to 0.33 µM.
The compound `Cc1nc(N)nc(O)c1N(CCN(C)c1ccc(C(=O)NC(CCC(=O)O)C(=O)O)cc1)Cc1cn([C@H]2C[C@H](O)[C@@H](COP(=O)(O)O)O2)c(=O)[nH]c1=O` (stereo partly drawn) displayed an IC50 against Thymidylate synthase [1] of 1000 nM. Further, the inhibition constant Ki at Thymidylate synthase [6] worked out at 230 nM. At Thymidylate synthase [4], this compound displayed a Kii of 0.2 µM and a Kis of 1.19 µM. This compound gave an IC50 against Thymidylate synthase [2] of 350 nM.

As usually defined, the IC50 is the concentration needed to halve the response being measured. A lower IC50 goes with higher potency. As a reminder, the Ki is a dissociation constant, usually derived from enzyme kinetics or from competition with a known ligand. A high value points to weaker binding.
